{"source": "paper PMC7187372", "about": "(Journal of Clinical Pharmacology, 2019)", "key": {"[1]": {"experiment": "Population pharmacokinetic analysis", "type": "in vivo, human", "outline": "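Single-dose intensive plasma sampling to 120 h (B1371001) or 24 h (B1371002), sparse in B1371003; multiple-dose intensive in all. HPLC–MS/MS assay, LLOQ 0.200 ng/mL. SAEM/IMP estimation; proportional residual error on log concentrations; missing covariates imputed as population median.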"}, "[2]": {"experiment": "Healthy volunteer population PK model", "type": "in vivo, human", "outline": "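Model built from noncancer subjects in studies B1371010 and B1371014 (n = 49; 1937 plasma concentrations). Structure: 2-compartment, first-order absorption and elimination, allometric body-weight scaling. Estimation by FOCEI. Food entered empirically as a linear covariate on ka. Residual error was proportional across all subjects. Intersubject variability is reported as CV (%).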"}, "[3]": {"experiment": "Simulation of steady-state exposure", "design": "species or system human"}, "[4]": {"experiment": "Ketoconazole", "type": "in vivo, human", "details": "glasdegib 200-mg single dose, ketoconazole 400 mg daily, healthy subjects"}, "[5]": {"details": "cited from earlier work"}, "[6]": {"details": "cited from earlier work", "remark": "listed apart in the source"}, "[7]": {"details": "cited from earlier work", "remark": "listed apart in the source"}, "[8]": {"details": "cited from earlier work", "remark": "listed apart in the source"}, "[9]": {"details": "healthy subjects; cited from earlier work"}, "[10]": {"details": "cited from earlier work", "remark": "listed apart in the source"}, "[11]": {"test_system": "Hedgehog pathway marker glioma‐associated oncogene homolog 1 (GLI1)", "details": "plasma exposures at doses ≥100 mg QD; cited from earlier work"}, "[12]": {"details": "higher; cited from earlier work"}, "[13]": {"details": "bootstrap median, 1000 resampled data sets"}, "[14]": {"details": "healthy volunteer model vs final model, higher"}, "[15]": {"details": "healthy volunteer model, n = 49, FOCEI"}, "[16]": {"details": "glasdegib 200-mg single dose, ketoconazole 400 mg daily, healthy subjects"}}}
{"smiles": "CN1CC[C@@H](NC(=O)Nc2ccc(C#N)cc2)C[C@@H]1c1nc2ccccc2[nH]1", "note": "[glasdegib, Glasdegib]", "values": [{"measurement": "Residual error, proportional error, Hematologic", "setting": "[1]; bootstrap median", "value": 65.7, "unit": "%"}, {"measurement": "Residual error, proportional error, Solid tumors", "setting": "[1]; bootstrap median", "value": 59.3, "unit": "%"}, {"measurement": "CL/F", "setting": "[1]; [13]", "value": 6.23, "unit": "L/h"}, {"measurement": "Q/F", "setting": "[1]; [13]", "value": 1.58, "unit": "L/h"}, {"measurement": "Vc/F", "setting": "[1]; [13]", "value": 3.52, "unit": "L"}, {"measurement": "Vp/F", "setting": "[1]; [13]", "value": 296.04, "unit": "L"}, {"measurement": "ka", "setting": "[1]; [13]", "value": 0.06, "unit": "hour^–1"}, {"measurement": "θBPBL", "setting": "[1]; [13]", "value": "–0.004"}, {"measurement": "θCYPmod", "setting": "[1]; [13]", "value": "–0.18"}, {"measurement": "θCYPstrong", "setting": "[1]; [13]", "value": "–0.31"}, {"measurement": "θWNCL", "setting": "[1]; [13]", "value": 0.41}, {"measurement": "θsolid on Q/F", "setting": "[1]; [13]", "value": "–0.69"}, {"measurement": "θsolid on Vp/F", "setting": "[1]; [13]", "value": "–0.81"}, {"measurement": "Effect of age, sex, race and hepatic function on glasdegib PK parameters", "setting": "[1]; covariate analysis", "value": "not found to be significant covariates"}, {"measurement": "Residual error, proportional error, Hematologic", "setting": "[1]; final model estimate", "value": 65.8, "unit": "%"}, {"measurement": "Residual error, proportional error, Solid tumors", "setting": "[1]; final model estimate", "value": 59.5, "unit": "%"}, {"measurement": "Change in CL/F per 1% change in baseline percentage bone marrow blasts", "setting": "[1]; from population median 38.2%, CL/F decreases as blasts increase", "value": 0.4, "unit": "%"}, {"measurement": "Intersubject variability CL/F", "setting": "[2]; healthy volunteer model", "value": "19.6% (5.8%)"}, {"measurement": "Intersubject variability Vc/F", "setting": "[2]; healthy volunteer model", "value": "11.0% (52.0%)"}, {"measurement": "Intersubject variability ka", "setting": "[2]; healthy volunteer model", "value": "53.4% (10.6%)"}, {"measurement": "CL/F in healthy subjects relative to patients with cancer", "setting": "[2]; [14]", "value": "> 1.6", "unit": "fold"}, {"measurement": "ka in healthy subjects relative to patients with cancer", "setting": "[2]; [14]", "value": "over 13 fold"}, {"measurement": "Residual error, proportional error", "setting": "[2]; healthy volunteer model, all subjects", "value": 58.6, "unit": "%"}, {"measurement": "CL/F", "setting": "[2]; [15]", "value": "10.1 (4.1%) L/h"}, {"measurement": "Q/F", "setting": "[2]; [15]", "value": "1.92 (11.4%) L/h"}, {"measurement": "Vc/F", "setting": "[2]; [15]", "value": "112 (4.1%) L"}, {"measurement": "Vp/F", "setting": "[2]; [15]", "value": "53.5 (6.9%) L"}, {"measurement": "ka", "setting": "[2]; [15]", "value": "0.79 (8.9%) hour^–1"}, {"measurement": "Intersubject variability Q/F", "setting": "[2]; healthy volunteer model, FIXED", "value": 3.2, "unit": "% FIXED"}, {"measurement": "Intersubject variability Vp/F", "setting": "[2]; healthy volunteer model, FIXED", "value": 3.2, "unit": "% FIXED"}, {"measurement": "Exposure increase from CL/F reduction", "setting": "[3]; 10th percentile baseline body weight vs 70 kg", "value": "~1.1", "unit": "fold"}, {"measurement": "Simulated fold change in steady-state maximum concentration and area under the curve", "setting": "[3]; 90th percentile baseline body weight", "value": "~0.75"}, {"measurement": "Exposure increase from CL/F reduction", "setting": "[3]; 90th percentile baseline bone marrow blasts", "value": "~1.1", "unit": "fold"}, {"measurement": "Increase in area under the curve", "setting": "[3]; strong CYP3A inhibitors", "value": "~1.4", "unit": "fold"}, {"measurement": "Decrease in CL/F with ketoconazole", "setting": "[4]", "value": 58, "unit": "%"}, {"measurement": "Dose proportionality of plasma exposure", "setting": "[5]; 5-600 mg QD, single and multiple daily dosing", "value": "dose‐proportional increase in plasma exposure"}, {"measurement": "Maximum tolerated dose (MTD)", "setting": "[5]; oral, patients", "value": 400, "unit": "mg QD"}, {"measurement": "Absolute oral bioavailability", "setting": "[6]", "value": 77.12, "unit": "%"}, {"measurement": "Radiolabeled dose recovered in feces (mean)", "setting": "[7]; 100 mg dose", "value": 41.7, "unit": "%"}, {"measurement": "Radiolabeled dose recovered in urine (mean)", "setting": "[7]; 100 mg dose", "value": 48.9, "unit": "%"}, {"measurement": "Renal contribution to elimination", "setting": "[7]", "value": "around 17%"}, {"measurement": "Unchanged glasdegib recovered in feces", "setting": "[7]; of the 100 mg dose", "value": 19.5, "unit": "%"}, {"measurement": "Unchanged glasdegib recovered in urine", "setting": "[7]; of the 100 mg dose", "value": 17.2, "unit": "%"}, {"measurement": "Plasma exposures with a strong CYP3A inhibitor", "setting": "[8]", "value": "increased"}, {"measurement": "Increase in AUC extrapolated to infinity with ketoconazole vs glasdegib alone", "setting": "[8]; [16]", "value": 140, "unit": "%"}, {"measurement": "Increase in maximum plasma concentration with ketoconazole vs glasdegib alone", "setting": "[8]; [16]", "value": 40, "unit": "%"}, {"measurement": "Effect of high-fat meal or proton pump inhibitors on PK", "setting": "[9]", "value": "not affected in a clinically relevant manner"}, {"measurement": "Plasma exposures with a strong CYP3A4 inducer", "setting": "[10]", "value": "decreased"}, {"measurement": "Downregulation of GLI1", "setting": "[11]", "value": "robust and consistent"}]}
{"smiles": "Cc1c(C(=O)Nc2ccc(N3C[C@@H](C)O[C@@H](C)C3)nc2)cccc1-c1ccc(OC(F)(F)F)cc1", "note": "[sonidegib, Sonidegib]", "values": [{"measurement": "Clearance in healthy subjects relative to patients with cancer", "setting": "[12]", "value": 3, "unit": "fold"}]}
